What was measured:
5-HT5AR [1] = molecular target: T1, 5-HT5AR (Homo sapiens, UniProt P47898); assay: BRET2 Gi1-activation assay, WT 5-HT5AR; assay type: cell-based; details: normalized to % of 5-HT
5-HT5AR [2] = molecular target: T1, 5-HT5AR; assay: BRET1 miniGi recruitment assay; assay type: cell-based; details: wild type 5-HT5AR
Outline: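 Transfected cells were plated after at least 24 h onto poly-lysine-coated plates in DMEM with 1% dialyzed FBS, at 40,000 cells/well, and left overnight. They were washed with HBSS/20 mM HEPES pH 7.4, then given coelenterazine h (5 μM final) and test compound dilutions with 0.3% BSA and 0.03% ascorbic acid. After 10 min at room temperature, emissions at 485 and 530 nm were read, and eYFP/Rluc BRET ratio was plotted against concentration.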

mutant 5-HT5AR [3] = molecular target: mutant 5-HT5AR (Homo sapiens, UniProt P47898, S204C); assay: BRET2 Gi1-activation assay, mutant 5-HT5ARs; assay type: cell-based; details: mutant S204C
Sequence of mutant 5-HT5AR (Homo sapiens, UniProt P47898, S204C) (P47898 whole entry S204C): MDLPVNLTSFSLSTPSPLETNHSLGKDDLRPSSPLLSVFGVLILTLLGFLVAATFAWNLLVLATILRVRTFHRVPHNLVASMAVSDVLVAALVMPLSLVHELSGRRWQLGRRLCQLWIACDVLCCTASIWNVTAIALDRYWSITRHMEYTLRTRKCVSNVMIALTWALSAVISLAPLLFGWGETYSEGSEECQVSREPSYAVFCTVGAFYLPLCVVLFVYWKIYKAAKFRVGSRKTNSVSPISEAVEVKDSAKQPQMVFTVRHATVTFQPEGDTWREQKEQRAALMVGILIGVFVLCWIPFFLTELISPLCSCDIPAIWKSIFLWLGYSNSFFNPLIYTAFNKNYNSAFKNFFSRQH

mutant 5-HT5AR [4] = molecular target: mutant 5-HT5AR (Homo sapiens, UniProt P47898, E305A); assay: BRET2 Gi1-activation assay, mutant 5-HT5ARs; assay type: cell-based; details: mutant E305A
Sequence of mutant 5-HT5AR (Homo sapiens, UniProt P47898, E305A) (P47898 whole entry E305A): as the sequence (P47898 whole entry S204C) above, with C204S, E305A counted along it

mutant 5-HT5AR [5] = assay: BRET2 Gi1-activation assay, mutant 5-HT5ARs; assay type: cell-based, human; details: for effect on Gi1 activation: mutants S204A and S204G
mutant 5-HT5AR [6] = molecular target: mutant 5-HT5AR (Homo sapiens, UniProt P47898, A227L); assay: BRET2 Gi1-activation assay, mutant 5-HT5ARs; assay type: cell-based; details: mutant A227L versus WT
Sequence of mutant 5-HT5AR (Homo sapiens, UniProt P47898, A227L) (P47898 whole entry A227L): as the sequence (P47898 whole entry S204C) above, with C204S, A227L counted along it

T1 sequence (P47898 whole entry): as the sequence (P47898 whole entry S204C) above, with C204S counted along it

SMILES | agonist type for Gi signaling (5-HT5AR [1]) | miniGi recruitment (5-HT5AR [2]) | effect on Gi1 activation (mutant 5-HT5AR [3]) | effect on activation of Gi1 signaling (mutant 5-HT5AR [4]) | effect on Gi1 activation (mutant 5-HT5AR [5]) | increase of efficacy of Gi1 activation (mutant 5-HT5AR [6]) [%] | improvement of potency of Gi1 activation (mutant 5-HT5AR [5]; {})
NCCc1c[nH]c2ccc(C(N)=O)cc12 [5-CT, 5-carboxamidotryptamine] | full agonist | unable to efficiently recruit miniGi | severely affected | failed to show a large effect | dramatically reduced the potency | – | –
NCCc1c[nH]c2ccc(O)cc12 [5-HT, 5-hydroxytryptamine] | – | – | severely affected | – | modest effects on both the potency and efficacy | 20 | more than 30 fold
CC[C@@H](CO)NC(=O)[C@@H]1C=C2c3cccc4[nH]cc(c34)C[C@H]2N(C)C1 [methylergometrine] | full agonist | – | – | – | – | – | –

— article PMC9299520 (Nature structural & molecular biology, 2022)
